Measured values gathered from unrelated publications.
Lines come from different studies, so protocols differ.
Target: MAP kinase-interacting serine/threonine-protein kinase 1 (MKNK1, Homo sapiens, UniProt Q9BUB5)

Structure (SMILES) | assay | setting | measurement | value
CCC(=O)N[C@@H]1CC[C@H](C(=O)N(C)c2ccc(-c3nc4ccccc4o3)cc2)C1 | cell-free assay, competition with immobilised ligand | 1 µM | remaining binding | 95%
CC(C)(C)c1nc2c(s1)c1nc(N)ncc1c1ccc(NS(=O)(=O)c3c(F)cccc3F)c(F)c12 | enzyme activity, inhibitor, radiometric | 1 µM | remaining activity | 117%
CNC(=O)c1cc(Oc2ccc(NC(=O)Nc3ccc(Cl)c(C(F)(F)F)c3)cc2)ccn1 | cell-free assay | 0.5 µM | remaining signal | 75.1%
CCCCN(CCCC)C(=O)CN1C[C@H](c2cc(OC)c3c(c2)OCO3)[C@@H](C(=O)O)[C@@H]1CC(C)(C)CCC | cell-free assay, competition with immobilised ligand | 1 µM | remaining binding | 93.3%
Cc1ccc(C(=O)Nc2ccc(CN3CCN(C)CC3)c(C(F)(F)F)c2)cc1C#Cc1cnc2cccnn12 | enzyme activity, inhibitor | 23.5 nM | remaining activity | 98%
Cc1nccc(COC(=O)N2C[C@@H]3[C@@H](CNC(=O)c4ccc5[nH]nnc5c4)[C@@H]3C2)n1 | cell-free assay, competition with immobilised ligand | 1 µM | remaining binding | 91%
O=C(Nc1cnn(-c2csc(C(=O)NC3COC3)c2)c1)Nc1c(F)cccc1Cl | enzyme activity, inhibitor | 5 µM | remaining activity | 103%
COc1cc2ncnc(Nc3ccc(Oc4ccccc4)c(C)c3C)c2cc1OC | enzyme activity, inhibitor | 1 µM | inhibition | -6%
CS(=O)(=O)Nc1cccc(-c2csc(NC(=O)CSc3nc4nccnc4c(=O)n3CCc3ccccc3)n2)c1 | enzyme activity, inhibitor | 10 µM | inhibition | -14%
CCS(=O)(=O)c1cc2cc(C[C@](O)(CC(C)(C)c3ccc(F)cc3C(N)=O)C(F)(F)F)[nH]c2cn1 | cell-free assay, competition with immobilised ligand | 1 µM | remaining binding | 97%
CN(c1ncccc1CNc1nc(Nc2ccc3c(c2)CC(=O)N3)ncc1C(F)(F)F)S(C)(=O)=O | enzyme activity, inhibitor | 1 µM | inhibition | 3.8%
FC(F)c1nc2ccccc2n1-c1nc(N2CCOCC2)nc(N2CCOCC2)n1 | enzyme activity, inhibitor | 10 µM | remaining activity | 96%
CC(C)(O)[C@H]1CC[C@H](Nc2ccc3ncc(-c4cccc(C(F)(F)F)c4)n3n2)CC1 | enzyme activity, inhibitor | 1 µM | remaining activity | 73.7%
CNC(=O)c1ccc(Nc2ncc(C(F)(F)F)c(NCc3nccnc3N(C)S(C)(=O)=O)n2)cc1 | cell-free assay, competition with immobilised ligand | 0.1 µM | remaining binding | 83%
FC(F)(F)Oc1cccc(-c2cnc3ccc(-c4ccncc4)nn23)c1 | enzyme activity, inhibitor, radiometric | 5 µM | activity vs control | 72%
FC(F)(F)c1ccc2c(c1)nc(-c1cccnc1)n2C1CC1 | cell-free assay, competition with immobilised ligand | 1 µM | remaining binding | 100%
O=C1NC(=O)c2cc(Nc3ccc(F)cc3)c(Nc3ccc(F)cc3)cc21 | cell-free assay | 0.5 µM | remaining signal | 103%
COc1cc(Nc2cnc(C#N)c(O[C@H](C)CN(C)C)n2)ncc1-c1cnn(C)c1 | enzyme activity, inhibitor, radiometric | 1 µM | remaining activity | 94%
Nc1nc(Nc2ccccc2)sc1C(=O)c1c(F)cccc1F | enzyme activity, inhibitor | 10 µM | remaining activity | 110%
Cn1c(=O)n(-c2ccc(C(C)(C)C#N)cc2)c2c3cc(-c4cnc5ccccc5c4)ccc3ncc21 | enzyme activity, inhibitor | 10 µM | remaining activity | 101%
COc1cc(/C=C/C(=O)CC(=O)/C=C/c2ccc(O)c(OC)c2)ccc1O | enzyme activity, inhibitor | 1 µM | activity vs control | 112%
COc1cc(Nc2c(C#N)cnc3cc(OCCCN4CCN(C)CC4)c(OC)cc23)c(Cl)cc1Cl | cell-free assay | 0.5 µM | remaining signal | 96.9%
O=C(O)[C@H]1[C@H](Cn2nnc3ccccc3c2=O)CC[C@@H]1C(=O)c1ccc(OCCC2CCOCC2)cc1 | cell-free assay, competition with immobilised ligand | 1 µM | remaining binding | 96%
